Assay results: ChEMBL document CHEMBL4689842, “EUbOPEN Chemogenomics Library wave 1” (2021)

Tested on: Fibroblast
Assay: Multiplex assay against human fibroblast
Format: toxicity, cell-based
Procedure, shortened: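 Four dyes were applied at seeding to live cells: Hoechst33342, BioTracker Green Microtubule Cytoskeleton Dye, MitoTracker Red and Annexin V Alexa Fluor 680. Imaging after compound addition used a CQ1 microscope at 37°C and 5% CO2. CellPathfinder machine-learning gating then sorted cells into Hoechst high-intensity objects or normal cells, normal cells into healthy, pyknosed or fragmented nuclei, and pyknosed cells into mitotic or apoptotic, with tubulin, mitochondrial-mass and membrane-permeability phenotypes given as per cents of healthy-nucleus cells.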

[1] = 12 h, 0 µM, compound concentration 0 uM, replicate 1
[2] = 12 h, 0 µM, compound concentration 0 uM, replicate 2
[3] = 12 h, 1 µM, compound concentration 1 uM, replicate 1
[4] = 12 h, 1 µM, compound concentration 1 uM, replicate 2
[5] = 24 h, 0 µM, compound concentration 0 uM, replicate 1
[6] = 24 h, 0 µM, compound concentration 0 uM, replicate 2
[7] = 24 h, 1 µM, compound concentration 1 uM, replicate 1
[8] = 24 h, 1 µM, compound concentration 1 uM, replicate 2
[9] = 12 h, 10 µM, compound concentration 10 uM, replicate 1
[10] = 12 h, 10 µM, compound concentration 10 uM, replicate 2
[11] = 24 h, 10 µM, compound concentration 10 uM, replicate 1
[12] = 24 h, 10 µM, compound concentration 10 uM, replicate 2

With `CCNc1cc(N[C@H]2CC[C@H](O)CC2)nc(Nc2ccc3c(ccn3Cc3ccccc3)c2)n1` the “Population Apoptotic (%)” value [1] was 55%, the “Population Fragmented Nuclei (%)” value [1] was 24% and the “Population Healthy Nuclei (%)” value [1] was 52%. For the same compound, the “Population Hoechst High Intensity Objects (%)” value [1] was 26%, the “Population Membrane Permeable-Phenotype (%)” value [1] was 0% and the “Population Mitotic Cells (%)” value [1] was 44%. For the same compound, the “Population Normal (%)” value [1] was 73%, the “Population Pyknosed Nuclei (%)” value [1] was 22% and the “Population Tubulin-Different-Phenotype (%)” value [1] was 38%. For the same compound, the “Total Cell Count” value [1] was 280, the “Population Apoptotic (%)” value [2] was 60% and the “Population Fragmented Nuclei (%)” value [2] was 40%. For the same compound, the “Population Healthy Nuclei (%)” value [2] was 48%, the “Population Hoechst High Intensity Objects (%)” value [2] was 47% and the “Population Membrane Permeable-Phenotype (%)” value [2] was 4%. The “Population Mitochondria Different-Phenotype (%)” value [2] was 41%, the “Population Mitotic Cells (%)” value [2] was 40% and the “Population Normal (%)” value [2] was 52%. For the same compound, the “Population Pyknosed Nuclei (%)” value [2] was 10%, the “Population Tubulin-Different-Phenotype (%)” value [2] was 41% and the “Total Cell Count” value [2] was 94. For the same compound, the “Population Apoptotic (%)” value [3] was 76%, the “Population Fragmented Nuclei (%)” value [3] was 45% and the “Population Healthy Nuclei (%)” value [3] was 47%. The “Population Hoechst High Intensity Objects (%)” value [3] was 20%, the “Population Membrane Permeable-Phenotype (%)” value [3] was 2% and the “Population Mitochondria Different-Phenotype (%)” value [3] was 11%. For the same compound, the “Population Mitotic Cells (%)” value [3] was 23%, the “Population Normal (%)” value [3] was 79% and the “Population Pyknosed Nuclei (%)” value [3] was 7%. For the same compound, the “Population Tubulin-Different-Phenotype (%)” value [3] was 12%, the “Total Cell Count” value [3] was 286 and the “Population Apoptotic (%)” value [4] was 66%. The “Population Fragmented Nuclei (%)” value [4] was 67%, the “Population Healthy Nuclei (%)” value [4] was 29% and the “Population Hoechst High Intensity Objects (%)” value [4] was 50%. For the same compound, the “Population Membrane Permeable-Phenotype (%)” value [4] was 8%, the “Population Mitochondria Different-Phenotype (%)” value [4] was 17% and the “Population Mitotic Cells (%)” value [4] was 33%. The “Population Normal (%)” value [4] was 49%, the “Population Pyknosed Nuclei (%)” value [4] was 3% and the “Population Tubulin-Different-Phenotype (%)” value [4] was 34%. For the same compound, the “Total Cell Count” value [4] was 160, the “Population Apoptotic (%)” value [5] was 71% and the “Population Fragmented Nuclei (%)” value [5] was 21%. The “Population Healthy Nuclei (%)” value [5] was 45%, the “Population Hoechst High Intensity Objects (%)” value [5] was 38% and the “Population Mitochondria Different-Phenotype (%)” value [5] was 65%. The “Population Mitotic Cells (%)” value [5] was 28%, the “Population Normal (%)” value [5] was 61% and the “Population Pyknosed Nuclei (%)” value [5] was 32%. For the same compound, the “Population Tubulin-Different-Phenotype (%)” value [5] was 50%, the “Total Cell Count” value [5] was 257 and the “Population Apoptotic (%)” value [6] was 90%. The “Population Fragmented Nuclei (%)” value [6] was 60%, the “Population Healthy Nuclei (%)” value [6] was 21% and the “Population Hoechst High Intensity Objects (%)” value [6] was 40%. For the same compound, the “Population Membrane Permeable-Phenotype (%)” value [6] was 0%, the “Population Mitochondria Different-Phenotype (%)” value [6] was 83% and the “Population Mitotic Cells (%)” value [6] was 10%. The “Population Normal (%)” value [6] was 59%, the “Population Pyknosed Nuclei (%)” value [6] was 18% and the “Population Tubulin-Different-Phenotype (%)” value [6] was 33%. For the same compound, the “Total Cell Count” value [6] was 92, the “Population Apoptotic (%)” value [7] was 76% and the “Population Fragmented Nuclei (%)” value [7] was 45%. The “Population Healthy Nuclei (%)” value [7] was 44%, the “Population Hoechst High Intensity Objects (%)” value [7] was 21% and the “Population Membrane Permeable-Phenotype (%)” value [7] was 0%. For the same compound, the “Population Mitochondria Different-Phenotype (%)” value [7] was 10%, the “Population Mitotic Cells (%)” value [7] was 24% and the “Population Normal (%)” value [7] was 78%. For the same compound, the “Population Pyknosed Nuclei (%)” value [7] was 10%, the “Population Tubulin-Different-Phenotype (%)” value [7] was 10% and the “Total Cell Count” value [7] was 313. For the same compound, the “Population Apoptotic (%)” value [8] was 100%, the “Population Fragmented Nuclei (%)” value [8] was 58% and the “Population Healthy Nuclei (%)” value [8] was 40%. For the same compound, the “Population Hoechst High Intensity Objects (%)” value [8] was 53%, the “Population Membrane Permeable-Phenotype (%)” value [8] was 3% and the “Population Mitochondria Different-Phenotype (%)” value [8] was 50%. For the same compound, the “Population Mitotic Cells (%)” value [8] was 0%, the “Population Normal (%)” value [8] was 46% and the “Population Pyknosed Nuclei (%)” value [8] was 1%. For the same compound, the “Population Tubulin-Different-Phenotype (%)” value [8] was 53% and the “Total Cell Count” value [8] was 152.
For `COC(=N)c1nc2ccc3ncnc(Nc4ccc(OC)cc4F)c3c2s1`, the “Population Apoptotic (%)” value [3] was 55%, the “Population Fragmented Nuclei (%)” value [3] was 30% and the “Population Healthy Nuclei (%)” value [3] was 60%. For the same compound, the “Population Hoechst High Intensity Objects (%)” value [3] was 17%, the “Population Membrane Permeable-Phenotype (%)” value [3] was 3% and the “Population Mitochondria Different-Phenotype (%)” value [3] was 3%. The “Population Mitotic Cells (%)” value [3] was 44%, the “Population Normal (%)” value [3] was 82% and the “Population Pyknosed Nuclei (%)” value [3] was 9%. The “Population Tubulin-Different-Phenotype (%)” value [3] was 1%, the “Total Cell Count” value [3] was 119 and the “Population Apoptotic (%)” value [4] was 28%. The “Population Fragmented Nuclei (%)” value [4] was 50%, the “Population Healthy Nuclei (%)” value [4] was 34% and the “Population Hoechst High Intensity Objects (%)” value [4] was 33%. The “Population Membrane Permeable-Phenotype (%)” value [4] was 6%, the “Population Mitochondria Different-Phenotype (%)” value [4] was 6% and the “Population Mitotic Cells (%)” value [4] was 71%. The “Population Normal (%)” value [4] was 66%, the “Population Pyknosed Nuclei (%)” value [4] was 15% and the “Population Tubulin-Different-Phenotype (%)” value [4] was 6%. For the same compound, the “Total Cell Count” value [4] was 69, the “Population Apoptotic (%)” value [9] was 76% and the “Population Fragmented Nuclei (%)” value [9] was 20%. The “Population Healthy Nuclei (%)” value [9] was 60%, the “Population Hoechst High Intensity Objects (%)” value [9] was 11% and the “Population Membrane Permeable-Phenotype (%)” value [9] was 7%. For the same compound, the “Population Mitochondria Different-Phenotype (%)” value [9] was 0%, the “Population Mitotic Cells (%)” value [9] was 23% and the “Population Normal (%)” value [9] was 88%. For the same compound, the “Population Pyknosed Nuclei (%)” value [9] was 18%, the “Population Tubulin-Different-Phenotype (%)” value [9] was 1% and the “Total Cell Count” value [9] was 238. For the same compound, the “Population Apoptotic (%)” value [10] was 100%, the “Population Fragmented Nuclei (%)” value [10] was 57% and the “Population Healthy Nuclei (%)” value [10] was 35%. For the same compound, the “Population Hoechst High Intensity Objects (%)” value [10] was 30%, the “Population Membrane Permeable-Phenotype (%)” value [10] was 5% and the “Population Mitochondria Different-Phenotype (%)” value [10] was 5%. For the same compound, the “Population Mitotic Cells (%)” value [10] was 0%, the “Population Normal (%)” value [10] was 69% and the “Population Pyknosed Nuclei (%)” value [10] was 7%. The “Population Tubulin-Different-Phenotype (%)” value [10] was 5%, the “Total Cell Count” value [10] was 82 and the “Population Apoptotic (%)” value [7] was 77%. The “Population Fragmented Nuclei (%)” value [7] was 41%, the “Population Healthy Nuclei (%)” value [7] was 50% and the “Population Hoechst High Intensity Objects (%)” value [7] was 19%. For the same compound, the “Population Membrane Permeable-Phenotype (%)” value [7] was 8%, the “Population Mitochondria Different-Phenotype (%)” value [7] was 6% and the “Population Mitotic Cells (%)” value [7] was 22%. For the same compound, the “Population Normal (%)” value [7] was 80%, the “Population Pyknosed Nuclei (%)” value [7] was 7% and the “Population Tubulin-Different-Phenotype (%)” value [7] was 1%. For the same compound, the “Total Cell Count” value [7] was 146, the “Population Apoptotic (%)” value [8] was 42% and the “Population Fragmented Nuclei (%)” value [8] was 44%. The “Population Healthy Nuclei (%)” value [8] was 36%, the “Population Hoechst High Intensity Objects (%)” value [8] was 30% and the “Population Membrane Permeable-Phenotype (%)” value [8] was 7%. For the same compound, the “Population Mitochondria Different-Phenotype (%)” value [8] was 7%, the “Population Mitotic Cells (%)” value [8] was 57% and the “Population Normal (%)” value [8] was 69%. The “Population Pyknosed Nuclei (%)” value [8] was 18%, the “Population Tubulin-Different-Phenotype (%)” value [8] was 14% and the “Total Cell Count” value [8] was 55. For the same compound, the “Population Apoptotic (%)” value [11] was 65%, the “Population Fragmented Nuclei (%)” value [11] was 20% and the “Population Healthy Nuclei (%)” value [11] was 62%. For the same compound, the “Population Hoechst High Intensity Objects (%)” value [11] was 13%, the “Population Membrane Permeable-Phenotype (%)” value [11] was 5% and the “Population Mitochondria Different-Phenotype (%)” value [11] was 2%. The “Population Mitotic Cells (%)” value [11] was 34%, the “Population Normal (%)” value [11] was 86% and the “Population Pyknosed Nuclei (%)” value [11] was 17%. For the same compound, the “Population Tubulin-Different-Phenotype (%)” value [11] was 1%, the “Total Cell Count” value [11] was 246 and the “Population Apoptotic (%)” value [12] was 50%. The “Population Fragmented Nuclei (%)” value [12] was 54%, the “Population Healthy Nuclei (%)” value [12] was 37% and the “Population Hoechst High Intensity Objects (%)” value [12] was 30%. For the same compound, the “Population Membrane Permeable-Phenotype (%)” value [12] was 10%, the “Population Mitochondria Different-Phenotype (%)” value [12] was 5% and the “Population Mitotic Cells (%)” value [12] was 50%. The “Population Normal (%)” value [12] was 69%, the “Population Pyknosed Nuclei (%)” value [12] was 7% and the “Population Tubulin-Different-Phenotype (%)” value [12] was 10%. The “Total Cell Count” value [12] was 73.
